Reference: ChEMBL document CHEMBL4130494, “Crassiflorone derivatives that inhibit Trypanosoma brucei glyceraldehyde-3-phosphate dehydrogenase (TbGAPDH) and Trypanosoma cruzi trypanothione reductase (TcTR) and display trypanocidal activity” (Eur J Med Chem, 2017)
Converted amounts (≈) assume the structure as drawn. The source made the active and inactive calls. No cut-off for these calls is given here.

How the values were obtained:
CYP2D6 = CYP2D6 (Homo sapiens, UniProt P10635); assay: Inhibition of human CYP2D6 at 10 uM by P450-Glo assay relative to control; assay type: ADME
Chain of CYP2D6 (P10635 whole entry): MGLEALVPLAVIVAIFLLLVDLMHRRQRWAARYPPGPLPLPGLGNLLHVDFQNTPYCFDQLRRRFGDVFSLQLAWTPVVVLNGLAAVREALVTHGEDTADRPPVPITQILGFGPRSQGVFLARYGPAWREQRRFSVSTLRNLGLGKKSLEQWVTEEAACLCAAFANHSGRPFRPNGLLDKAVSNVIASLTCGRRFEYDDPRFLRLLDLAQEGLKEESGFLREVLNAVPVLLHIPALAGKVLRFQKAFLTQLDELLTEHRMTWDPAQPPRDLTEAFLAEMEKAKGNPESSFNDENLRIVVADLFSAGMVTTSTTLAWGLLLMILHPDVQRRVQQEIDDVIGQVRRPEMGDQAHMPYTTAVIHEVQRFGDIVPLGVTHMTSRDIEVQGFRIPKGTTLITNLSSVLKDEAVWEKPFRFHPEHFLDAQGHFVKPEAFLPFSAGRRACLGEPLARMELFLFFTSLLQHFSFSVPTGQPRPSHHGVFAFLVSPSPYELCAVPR
Outline: (§1)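 P450-Glo luminescent platform: CYP action on each substrate generates light; decreased light taken as inhibition.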

[1] = Solubility in PBS after overnight incubation by nephelometry; assay type: physicochemical
CYP2C19 = CYP2C19 (Homo sapiens, UniProt P33261); assay: Inhibition of human CYP2C19 at 10 uM by P450-Glo assay relative to control; assay type: ADME; outline: as §1
Chain of CYP2C19 (P33261 whole entry): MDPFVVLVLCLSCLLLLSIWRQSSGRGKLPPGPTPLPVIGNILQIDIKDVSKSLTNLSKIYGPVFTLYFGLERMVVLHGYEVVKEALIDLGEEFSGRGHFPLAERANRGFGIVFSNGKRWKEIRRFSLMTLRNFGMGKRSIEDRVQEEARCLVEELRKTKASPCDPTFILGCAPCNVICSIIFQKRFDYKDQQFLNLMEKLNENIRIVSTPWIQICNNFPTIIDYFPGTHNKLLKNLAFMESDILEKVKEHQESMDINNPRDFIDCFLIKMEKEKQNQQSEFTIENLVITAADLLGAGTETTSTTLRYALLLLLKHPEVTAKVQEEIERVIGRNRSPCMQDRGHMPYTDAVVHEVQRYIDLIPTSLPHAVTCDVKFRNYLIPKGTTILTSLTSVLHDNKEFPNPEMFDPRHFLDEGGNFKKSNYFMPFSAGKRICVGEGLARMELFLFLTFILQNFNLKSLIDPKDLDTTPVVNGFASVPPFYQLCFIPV

Trypanosoma cruzi = assay: Growth inhibition of Trypanosoma cruzi Y trypamastigotes infected in human U2OS cells at 10 uM after 72 hrs by Draq 5 staining based high-content automated imaging analysis relative to control; assay type: functional; settings: read-out: GI
Outline: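 U2OS cells (3,000/well) co-seeded with Y strain trypomastigotes at 5:1 right after compound addition; 72 h at 37 °C, 5% CO2. Fixed, stained, imaged and normalized as for the Leishmania assay; host toxicity from cell ratio against negative-control wells.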

Trypanosoma brucei = assay: Inhibition of Trypanosoma brucei glyceraldehyde-3-phosphate dehydrogenase at 10 uM using GAP as substrate in presence of NAD+ by spectrophotometric method relative to control
Outline: (§2)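 Recombinant TbGAPDH (200–300 μg protein) in 10 mM triethanolamine, 1.7 mM NaHCO3, 100 mM KCl, 5 mM MgSO4, 1 mM EDTA, pH 7.6, 25 °C, with 400 μM NAD+, 500 μM KH2PO4, 300 μM GAP; NAD+ reduction followed at 340 nm; inhibitors from DMSO stocks; triplicate; reported as percentage activity.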

Leishmania infantum = assay: Growth inhibition of Leishmania infantum MHOM/BR/72/BH046 amastigotes infected in human THP1 cells at 10 uM after 48 hrs by Draq 5 staining based high-content automated imaging analysis relative to control; assay type: functional; settings: MHOM/BR/72/BH046, THP-1, 48 h, read-out: GI
Outline: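 THP-1 cells differentiated 48 h with 50 ng/mL PMA, infected 24 h with 6-day-old promastigotes (50 per cell), then treated 48 h; 0.5% DMSO negative, 10 µM amphotericin B positive. Paraformaldehyde-fixed, Draq5-stained, imaged; infection ratio normalized to DMSO-treated infected and non-infected controls.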

CYP3A4 = CYP3A4 (Homo sapiens, UniProt P08684); assay: Inhibition of human CYP3A4 at 10 uM by P450-Glo assay relative to control; assay type: ADME; outline: as §1
Chain of CYP3A4 (P08684 whole entry): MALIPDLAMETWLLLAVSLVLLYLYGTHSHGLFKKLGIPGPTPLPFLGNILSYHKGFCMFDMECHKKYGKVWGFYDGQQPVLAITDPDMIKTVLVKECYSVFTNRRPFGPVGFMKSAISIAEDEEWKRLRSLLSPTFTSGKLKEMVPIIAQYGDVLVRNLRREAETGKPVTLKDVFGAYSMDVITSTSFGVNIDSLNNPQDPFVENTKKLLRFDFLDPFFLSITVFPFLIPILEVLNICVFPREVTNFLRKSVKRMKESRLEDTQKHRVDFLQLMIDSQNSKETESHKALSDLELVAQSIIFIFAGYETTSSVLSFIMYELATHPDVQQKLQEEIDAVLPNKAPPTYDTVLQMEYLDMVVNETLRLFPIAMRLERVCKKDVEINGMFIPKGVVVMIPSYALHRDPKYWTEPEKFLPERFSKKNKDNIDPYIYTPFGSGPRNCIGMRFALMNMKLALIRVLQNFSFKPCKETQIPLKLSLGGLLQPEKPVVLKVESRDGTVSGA

CYP2C9 = CYP2C9 (Homo sapiens, UniProt P11712); assay: Inhibition of human CYP2C9 at 10 uM by P450-Glo assay relative to control; assay type: ADME; outline: as §1
Chain of CYP2C9 (P11712 whole entry): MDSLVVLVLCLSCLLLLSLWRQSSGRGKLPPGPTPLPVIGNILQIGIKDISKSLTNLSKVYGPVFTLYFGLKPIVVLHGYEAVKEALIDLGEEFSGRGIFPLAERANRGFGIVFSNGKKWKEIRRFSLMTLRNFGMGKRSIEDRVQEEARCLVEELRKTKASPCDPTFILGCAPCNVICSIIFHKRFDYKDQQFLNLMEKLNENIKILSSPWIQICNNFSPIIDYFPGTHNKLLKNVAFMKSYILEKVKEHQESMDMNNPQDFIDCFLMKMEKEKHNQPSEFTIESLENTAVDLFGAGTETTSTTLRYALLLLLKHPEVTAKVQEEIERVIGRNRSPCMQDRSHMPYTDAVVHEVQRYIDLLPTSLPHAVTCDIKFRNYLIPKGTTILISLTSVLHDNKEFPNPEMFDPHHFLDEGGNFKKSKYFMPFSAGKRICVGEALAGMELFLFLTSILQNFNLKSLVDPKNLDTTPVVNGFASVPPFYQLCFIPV

[2] = target: Trypanothione reductase (Trypanosoma cruzi) (UniProt P28593); assay: Inhibition of Trypanosoma cruzi trypanothione reductase assessed as reduction in NADPH consumption at 10 uM using 100 uM trypanothione disulfide as substrate by spectrophotometric method
Chain of Trypanothione reductase (Trypanosoma cruzi) (P28593 whole entry, looked up): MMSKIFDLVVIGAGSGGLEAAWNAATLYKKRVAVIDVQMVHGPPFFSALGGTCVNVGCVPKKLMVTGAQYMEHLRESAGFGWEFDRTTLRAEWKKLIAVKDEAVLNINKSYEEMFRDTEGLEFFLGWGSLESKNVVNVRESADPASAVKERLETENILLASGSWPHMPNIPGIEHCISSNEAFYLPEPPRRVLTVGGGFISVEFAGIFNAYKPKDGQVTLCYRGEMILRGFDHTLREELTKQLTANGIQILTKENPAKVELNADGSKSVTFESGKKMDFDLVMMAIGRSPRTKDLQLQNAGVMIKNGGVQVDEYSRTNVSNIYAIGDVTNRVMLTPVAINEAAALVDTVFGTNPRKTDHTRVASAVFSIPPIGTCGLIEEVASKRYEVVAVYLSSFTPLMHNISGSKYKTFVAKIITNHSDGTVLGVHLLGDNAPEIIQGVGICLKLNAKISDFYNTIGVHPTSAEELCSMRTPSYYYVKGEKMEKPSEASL
Outline: (§3)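 Recombinant TcTR (5–10 mU) at 25 °C in 40 mM HEPES, 1 mM EDTA, pH 7.5, 100 μM NADPH, 5% DMSO; started with trypanothione disulfide; NADPH consumption read at 340 nm; percentage inhibition calculated.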

[3] = target: T1, Pteridine reductase, putative (Trypanosoma brucei) (UniProt Q581W1); assay: Inhibition of Trypanosoma brucei pteridine reductase 1 assessed as reduction in conversion of dihydrobiopterin to tetrahydrobiopterin at 20 uM up to 50 mins in presence of NADPH by cytochrome c reduction coupled photometric assay relative to control
T1 sequence (whole entry): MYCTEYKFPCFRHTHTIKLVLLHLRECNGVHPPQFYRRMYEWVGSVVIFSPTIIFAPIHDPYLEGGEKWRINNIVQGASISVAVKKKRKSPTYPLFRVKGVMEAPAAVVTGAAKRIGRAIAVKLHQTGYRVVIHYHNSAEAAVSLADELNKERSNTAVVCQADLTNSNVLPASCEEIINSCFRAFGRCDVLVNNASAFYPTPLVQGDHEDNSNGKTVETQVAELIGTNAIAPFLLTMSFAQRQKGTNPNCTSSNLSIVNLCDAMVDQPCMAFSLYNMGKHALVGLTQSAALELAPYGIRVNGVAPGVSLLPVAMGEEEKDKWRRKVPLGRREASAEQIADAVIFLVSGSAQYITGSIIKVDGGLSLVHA

hERG (KCNH2) = hERG (KCNH2) (Homo sapiens, UniProt Q12809); assay: Inhibition of Tracer Red binding to human ERG expressed in membranes at 10 uM by fluorescence polarization assay relative to control; settings: membranes expressing human ERG, probe Tracer Red
Chain of hERG (KCNH2) (Q12809 whole entry): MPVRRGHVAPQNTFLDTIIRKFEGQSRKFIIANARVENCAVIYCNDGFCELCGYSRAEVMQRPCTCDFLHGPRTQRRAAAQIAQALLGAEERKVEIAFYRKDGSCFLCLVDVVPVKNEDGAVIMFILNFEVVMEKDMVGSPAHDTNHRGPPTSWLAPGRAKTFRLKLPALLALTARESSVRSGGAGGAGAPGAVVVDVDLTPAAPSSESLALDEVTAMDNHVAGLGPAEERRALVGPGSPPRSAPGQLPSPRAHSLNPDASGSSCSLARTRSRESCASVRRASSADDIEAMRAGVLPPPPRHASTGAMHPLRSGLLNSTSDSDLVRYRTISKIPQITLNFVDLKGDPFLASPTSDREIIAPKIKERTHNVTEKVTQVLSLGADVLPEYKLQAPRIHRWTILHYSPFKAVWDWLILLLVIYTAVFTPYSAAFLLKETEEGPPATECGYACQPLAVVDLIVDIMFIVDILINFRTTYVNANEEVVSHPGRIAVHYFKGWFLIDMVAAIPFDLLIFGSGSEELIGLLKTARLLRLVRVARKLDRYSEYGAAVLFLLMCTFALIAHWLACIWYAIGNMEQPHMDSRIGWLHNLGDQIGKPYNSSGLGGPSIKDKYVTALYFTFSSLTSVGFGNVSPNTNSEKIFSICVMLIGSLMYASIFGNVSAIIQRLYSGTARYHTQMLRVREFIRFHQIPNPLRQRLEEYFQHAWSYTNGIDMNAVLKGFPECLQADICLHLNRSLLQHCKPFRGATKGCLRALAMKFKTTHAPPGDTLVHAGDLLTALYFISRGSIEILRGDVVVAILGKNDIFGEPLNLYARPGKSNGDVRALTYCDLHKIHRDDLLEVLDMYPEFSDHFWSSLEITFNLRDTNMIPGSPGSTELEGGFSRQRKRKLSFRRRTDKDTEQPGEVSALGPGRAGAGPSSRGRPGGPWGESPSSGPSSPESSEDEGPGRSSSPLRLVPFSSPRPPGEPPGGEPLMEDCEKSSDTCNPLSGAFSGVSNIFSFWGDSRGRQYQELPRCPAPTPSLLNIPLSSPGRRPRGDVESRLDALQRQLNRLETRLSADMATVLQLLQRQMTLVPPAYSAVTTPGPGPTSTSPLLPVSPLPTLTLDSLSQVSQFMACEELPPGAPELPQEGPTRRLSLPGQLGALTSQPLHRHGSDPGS
Outline: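 Fluorescence polarization displacement of a high-affinity red fluorescent tracer from hERG channel–containing membrane fraction.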

[4] = target: Trypanothione reductase (Trypanosoma cruzi) (UniProt P28593); assay: Inhibition of Trypanosoma cruzi trypanothione reductase assessed as reduction in NADPH consumption at 10 uM using 40 uM trypanothione disulfide as substrate by spectrophotometric method; outline: as §3
786-0 = assay: Cytotoxicity against human 786-O cells assessed as mitochondrial viability at 10 uM by CMXRos staining based high-content imaging analysis relative to control; assay type: cell-based; settings: 786-0, 10 µM
Outline: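 786-O cells kept in RPMI-1640 with 2 mM glutamine, 10% FCS, streptomycin and penicillin G; mitochondria of live cells stained with MitoTracker Red CMXRos and imaged by high-content imaging.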

[5] = Cytotoxicity against human A549 cells assessed as cell growth at 10 uM by CellTiter-Glo assay relative to control; assay type: cell-based; settings: read-out: Activity
Outline: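 A549 cells; cellular ATP measured by CellTiter-Glo luminescence as a proxy for cell number; paclitaxel 10 μM as positive control.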

[6] = tested on: Trypanosoma brucei brucei; assay: Growth inhibition of Trypanosoma brucei brucei Lister 427 bloodstream forms at 10 uM by SYBR Green based assay relative to control; assay type: functional; settings: read-out: GI
[7] = target: T2, Pteridine reductase 1 (Leishmania major) (UniProt Q01782); assay: Inhibition of Leishmania major pteridine reductase 1 assessed as reduction in conversion of dihydrobiopterin to tetrahydrobiopterin at 20 uM up to 50 mins in presence of NADPH by cytochrome c reduction coupled photometric assay relative to control
T2 sequence (whole entry): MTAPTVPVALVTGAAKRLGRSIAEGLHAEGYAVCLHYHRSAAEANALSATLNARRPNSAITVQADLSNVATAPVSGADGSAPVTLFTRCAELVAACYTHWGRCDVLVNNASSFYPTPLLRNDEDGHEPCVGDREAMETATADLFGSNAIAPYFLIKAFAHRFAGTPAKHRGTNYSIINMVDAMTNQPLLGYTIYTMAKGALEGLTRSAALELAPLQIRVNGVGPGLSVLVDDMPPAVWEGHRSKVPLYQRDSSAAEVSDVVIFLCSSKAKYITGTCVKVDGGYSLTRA

CYP1A2 = target: T3, CYP1A2 (Homo sapiens, UniProt P05177); assay: Inhibition of human CYP1A2 at 10 uM by P450-Glo assay relative to control; assay type: ADME; outline: as §1
T3 sequence (P05177 whole entry): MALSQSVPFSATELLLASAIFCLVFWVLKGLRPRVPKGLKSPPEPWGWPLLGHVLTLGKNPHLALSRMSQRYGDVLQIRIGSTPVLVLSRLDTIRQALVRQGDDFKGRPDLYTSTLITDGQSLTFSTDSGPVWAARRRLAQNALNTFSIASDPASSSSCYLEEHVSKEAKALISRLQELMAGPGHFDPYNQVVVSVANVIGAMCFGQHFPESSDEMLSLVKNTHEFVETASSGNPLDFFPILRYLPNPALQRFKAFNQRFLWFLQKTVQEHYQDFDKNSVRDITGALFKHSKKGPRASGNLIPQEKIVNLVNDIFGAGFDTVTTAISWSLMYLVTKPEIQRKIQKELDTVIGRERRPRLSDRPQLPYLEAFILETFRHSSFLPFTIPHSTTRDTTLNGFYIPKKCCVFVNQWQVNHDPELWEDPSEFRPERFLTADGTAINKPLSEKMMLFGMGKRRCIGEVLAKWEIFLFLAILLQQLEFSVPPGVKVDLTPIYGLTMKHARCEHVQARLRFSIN

Trypanothione reductase = Trypanothione reductase (Trypanosoma cruzi, UniProt P28593); assay: Mixed-type inhibition of Trypanosoma cruzi trypanothione reductase assessed as reduction in NADPH consumption using varying levels of trypanothione disulfide as substrate by Lineweaver-Burk plot analysis
Chain of Trypanothione reductase (P28593 whole entry): as the sequence (P28593 whole entry, looked up) above
Outline: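 Same TcTR assay with two fixed inhibitor concentrations and TS2 at 20, 40, 60, 100, 200 μM; inhibition type from Lineweaver–Burk plots; Ki by nonlinear least-squares fit of direct plot; inhibitor assays at least duplicate.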

[8] = Solubility in pH 7.4 Hanks simulated body fluid after overnight incubation by nephelometry; assay type: physicochemical
[9] = target: Trypanothione reductase (Trypanosoma cruzi) (UniProt P28593); assay: Inhibition of Trypanosoma cruzi trypanothione reductase assessed as reduction in NADPH consumption at 100 uM using 100 uM trypanothione disulfide as substrate by spectrophotometric method relative to control; outline: as §3
[10] = tested on: Trypanosoma brucei brucei; assay: Growth inhibition of Trypanosoma brucei brucei Lister 427 bloodstream forms at 50 uM by SYBR Green based assay relative to control; assay type: functional; settings: read-out: GI
[11] = target: T1, Pteridine reductase, putative (Trypanosoma brucei); assay: Inhibition of Trypanosoma brucei pteridine reductase 1 assessed as reduction in conversion of dihydrobiopterin to tetrahydrobiopterin at 50 uM up to 50 mins in presence of NADPH by cytochrome c reduction coupled photometric assay relative to control
[12] = target: Trypanothione reductase (Trypanosoma cruzi) (UniProt P28593); assay: Inhibition of Trypanosoma cruzi trypanothione reductase assessed as reduction in NADPH consumption at 100 uM using 40 uM trypanothione disulfide as substrate by spectrophotometric method relative to control; outline: as §3
[13] = Inhibition of Trypanosoma brucei glyceraldehyde-3-phosphate dehydrogenase using GAP as substrate in presence of NAD+ by spectrophotometric method; outline: as §2
[14] = target: T2, Pteridine reductase 1 (Leishmania major); assay: Inhibition of Leishmania major pteridine reductase 1 assessed as reduction in conversion of dihydrobiopterin to tetrahydrobiopterin at 50 uM up to 50 mins in presence of NADPH by cytochrome c reduction coupled photometric assay relative to control

Compound O=C1c2oc3c(c2C(=O)c2cccc(O)c21)c(=O)oc1ccccc13 has an inhibition at 10 µM (CYP2D6) of 102%, a solubility kinetic [1] of 14 µM (≈ 4.65 µg/mL) and an inhibition at 10 µM (CYP2C19) of 107%. The inhibition of growth at 10 µM (Trypanosoma cruzi) was less than 20%, the inhibition (Trypanosoma brucei) was 64% and the inhibition of growth at 10 µM (Leishmania infantum) was less than 20%. It also gave an inhibition at 10 µM (CYP3A4) of 40.8%, an inhibition at 10 µM (CYP2C9) of 61.5% and an inhibition [2] of 37.8%. It also gave an inhibition [3] of 0.94%, an inhibition at 10 µM (hERG (KCNH2)) of 67.1% and an inhibition [4] of 65%. It also gave an Activity (786-0) of 82.16%, a viability at 10 µM [5] of 138% and an inhibition of growth at 10 µM [6] of less than 20%. It also gave an inhibition [7] of 28.1%, an inhibition at 10 µM (CYP1A2) of 57.3% and a Ki (Trypanothione reductase) of 5.6 µM. It also gave a solubility kinetic [8] of 70 µM (≈ 23.3 µg/mL).
Nc1ccc2oc(=O)c3c4c(oc3c2c1)C(=O)c1c(O)cccc1C4=O showed an inhibition at 10 µM (CYP2D6) of 71.5%, a solubility kinetic [1] of 14 µM (≈ 4.86 µg/mL) and an inhibition at 10 µM (CYP2C19) of 63.6%. For the same compound, the inhibition [9] was “inactive”, the inhibition (Trypanosoma brucei) was 75% and the inhibition of growth at 50 µM [10] was 77%. It also gave an inhibition at 10 µM (CYP3A4) of 46.8%, an inhibition at 10 µM (CYP2C9) of 85.9% and an inhibition at 10 µM (hERG (KCNH2)) of -7.99%. It also gave an Activity (786-0) of 97.94%, a viability at 10 µM [5] of 157% and an inhibition [11] of 5.82%. For the same compound, the inhibition at 10 µM (CYP1A2) was 37.8%, the inhibition [12] was “inactive” and the IC50 [13] was 2.1 µM. It also gave an inhibition [14] of 6.19% and a solubility kinetic [8] of 35 µM (≈ 12.2 µg/mL).
